ChEMBL document CHEMBL1781875, “Chemoenzymatic synthesis with lipase catalyzed resolution and evaluation of antitumor activity of (R/S)-2-[2-hydroxy-3-(4-phenylpiperazin-1-yl)propyl]-1H-pyrrolo[3,4-b]quinolin-3(2H)-one” (Eur J Med Chem, 2011)

Columns and labels:
[1] = system: SK-N-SH; test: Cytotoxicity against human SK-N-SH cells assessed as cell viability at 10 uM after 48 hrs by MTT assay relative to untreated control; format: functional; conditions: read-out: Activity
Method in brief: (§1)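 Exponentially growing cells seeded at 2.0 × 10⁴ per well in 24-well plates, drug-treated in triplicate for 48 h at 37 °C under 5% CO₂. MTT in RPMI-1640 was added, followed by 2–3 h at 37 °C. Formazan was dissolved in DMSO and OD read at 540 nm. Viability is given as % of untreated cells (100%), mean ± SEM of three determinations.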

[2] = system: A549; test: Cytotoxicity against human A549 cells assessed as cell viability at 25 uM after 48 hrs by MTT assay relative to untreated control; format: functional; conditions: A549, 48 h, read-out: Activity; method in brief: as §1
[3] = system: A549; test: Cytotoxicity against human A549 cells assessed as cell viability at 10 uM after 48 hrs by MTT assay relative to untreated control; format: functional; conditions: A549, 48 h, read-out: Activity; method in brief: as §1
[4] = system: A549; test: Cytotoxicity against human A549 cells assessed as inhibition of cell growth after 48 hrs by MTT assay; format: functional, cell-based; conditions: A549, 48 h; method in brief: as §1
[5] = system: A549; test: Cytotoxicity against human A549 cells assessed as cell viability at 50 uM after 48 hrs by MTT assay relative to untreated control; format: functional; conditions: A549, 48 h, read-out: Activity; method in brief: as §1
[6] = system: SK-N-SH; test: Cytotoxicity against human SK-N-SH cells assessed as inhibition of cell growth after 48 hrs by MTT assay; format: functional, cell-based; method in brief: as §1
[7] = system: SK-N-SH; test: Cytotoxicity against human SK-N-SH cells assessed as cell viability at 25 uM after 48 hrs by MTT assay relative to untreated control; format: functional; conditions: read-out: Activity; method in brief: as §1
[8] = system: SK-N-SH; test: Cytotoxicity against human SK-N-SH cells assessed as cell viability at 50 uM after 48 hrs by MTT assay relative to untreated control; format: functional; conditions: read-out: Activity; method in brief: as §1
[9] = system: SK-N-SH; test: Cytotoxicity against human SK-N-SH cells assessed as cell viability at 5 uM after 48 hrs by MTT assay relative to untreated control; format: functional; conditions: read-out: Activity; method in brief: as §1
[10] = system: A549; test: Cytotoxicity against human A549 cells assessed as cell viability at 5 uM after 48 hrs by MTT assay relative to untreated control; format: functional; conditions: A549, 48 h, read-out: Activity; method in brief: as §1
[11] = system: A549; test: Cytotoxicity against human A549 cells assessed as cell viability at 0.1 uM after 48 hrs by MTT assay relative to untreated control; format: functional; conditions: A549, 48 h, read-out: Activity; method in brief: as §1
[12] = system: SK-N-SH; test: Cytotoxicity against human SK-N-SH cells assessed as cell viability at 1 uM after 48 hrs by MTT assay relative to untreated control; format: functional; conditions: read-out: Activity; method in brief: as §1
[13] = system: SK-N-SH; test: Cytotoxicity against human SK-N-SH cells assessed as cell viability at 0.1 uM after 48 hrs by MTT assay relative to untreated control; format: functional; conditions: read-out: Activity; method in brief: as §1
[14] = system: A549; test: Cytotoxicity against human A549 cells assessed as cell viability at1 uM after 48 hrs by MTT assay relative to untreated control; format: functional; method in brief: as §1

| SMILES | viability at 10 µM [1] | viability at 25 µM [2] | viability at 10 µM [3] | IC50 [4] | viability at 50 µM [5] | IC50 [6] | viability at 25 µM [7] | viability at 50 µM [8] | viability at 5 µM [9] | viability at 5 µM [10] | viability at 0.1 µM [11] | viability at 1 µM [12] | viability at 0.1 µM [13] | Activity [14] |
| --- | --- | --- | --- | --- | --- | --- | --- | --- | --- | --- | --- | --- | --- | --- |
| CC(=O)O[C@H](CN1CCN(c2ccccc2)CC1)CN1Cc2cc3ccccc3nc2C1=O | 95.5% | 85.6% | 98.4% | 72.7 µM | 83.3% | 67.8 µM | 84.2% | 79.3% | – | – | – | – | – | – |
| O=C1c2nc3ccccc3cc2CN1C[C@@H](O)CN1CCN(c2ccccc2)CC1 | 76.8% | 81.8% | 90.7% | 54.8 µM | 74.7% | 16.2 µM | 69.1% | 49.4% | – | – | – | – | – | – |
| O=C1c2nc3ccccc3cc2CN1CC(O)CN1CCN(c2ccccc2)CC1 (racemic) | 78.3% | 85.5% | 96.5% | 63.2 µM | 78.7% | 65.1 µM | 73.5% | 70.5% | – | – | – | – | – | – |
| COc1cccc2c1C(=O)c1c(O)c3c(c(O)c1C2=O)C[C@@](O)(C(=O)CO)C[C@@H]3O[C@H]1C[C@H](N)[C@H](O)[C@H](C)O1 [DOXORUBICIN] | – | – | – | – | – | 19.9 µM | – | – | 51% | 33.9% | 76.6% | 60.8% | 72.5% | 65.33% |
